We go through 17 compounds from ChEMBL document CHEMBL5316310, “Discovery of MK-8189, a Highly Potent and Selective PDE10A Inhibitor for the Treatment of Schizophrenia” (J Med Chem, 2023).

A short description of data set [1]: Selectivity ratio of Ki for Rhesus monkey PDE2A3 transfected in AD293 cells cytosolic fraction to Ki for human PDE10A2 transfected in human AD293 cells cytosolic fraction. Type of data set: cell-based.
Data set [2] can be described thus: Selectivity ratio of Ki for N-terminal GST-tagged full length human recombinant PDE8A1 expressed in baculovirus-infected Sf9 cells to Ki for human PDE10A2 transfected in human AD293 cells cytosolic fraction.
Data set [3] in a line: Selectivity ratio of Ki for N-terminal GST-tagged human recombinant PDE1A expressed in baculovirus-infected Sf9 cells to Ki for human PDE10A2 transfected in human AD293 cells cytosolic fraction.
Data set [4] can be described thus: Selectivity ratio of Ki for N-terminal GST-tagged human recombinant PDE5A1 (1 to 875 residues) expressed in baculovirus-infected Sf9 cells to Ki for human PDE10A2 transfected in human AD293 cells cytosolic fraction.
Data set [5] can be described thus: Unbound plasma clearance in rat. Format: ADME. The note with it: in vivo. Summed up:
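Rat unbound clearance (CLu) was calculated by dividing the measured rat plasma clearance by the rat plasma free fraction.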

A short description of data set [6]: Selectivity ratio of Ki for N-terminal His-GST-tagged human recombinant PDE3A(669 to 1141 residues) expressed in baculovirus-infected Sf9 cells to Ki for human PDE10A2 transfected in human AD293 cells cytosolic fraction.
Data set [7] in a line: Selectivity ratio of Ki for N-terminal GST-tagged and C-terminal His-tagged human recombinant PDE7A (122 to 456 residues) expressed in baculovirus-infected Sf9 cells to Ki for human PDE10A2 transfected in human AD293 cells cytosolic fraction.
Another data set has as its target P-gp (ABCB1) (Rattus norvegicus, UniProt P43245). The data set is described as follows: (§1) Substrate activity at rat P-gp assessed as efflux ratio. Format: ADME.
The nature of data set [8]: Selectivity ratio of Ki for N-terminal GST-tagged full length human recombinant PDE9A2 expressed in baculovirus-infected Sf9 cells to Ki for human PDE10A2 transfected in human AD293 cells cytosolic fraction.
Data set [9] in a line: Selectivity ratio of Ki for N-terminal GST-tagged human recombinant PDE4A1A (1 to 647 residues) expressed in baculovirus-infected Sf9 cells to Ki for human PDE10A2 transfected in human AD293 cells cytosolic fraction.
A short description of data set [10]: Selectivity ratio of Ki for N-terminal GST-tagged human recombinant PDE11A4 (1 to 943 residues) expressed in baculovirus-infected Sf9 cells to Ki for human PDE10A2 transfected in human AD293 cells cytosolic fraction.
The target in data set [11] is cAMP and cAMP-inhibited cGMP 3',5'-cyclic phosphodiesterase 10A (Homo sapiens, UniProt Q9Y233). The data set is described as follows: Inhibition of human PDE10A2 transfected in human AD293 cells cytosolic fraction using cAMP as substrate by fluorescence polarization assay. Format: subcellular, Cytosol.
cAMP and cAMP-inhibited cGMP 3',5'-cyclic phosphodiesterase 10A, sequence (Q9Y233 whole entry): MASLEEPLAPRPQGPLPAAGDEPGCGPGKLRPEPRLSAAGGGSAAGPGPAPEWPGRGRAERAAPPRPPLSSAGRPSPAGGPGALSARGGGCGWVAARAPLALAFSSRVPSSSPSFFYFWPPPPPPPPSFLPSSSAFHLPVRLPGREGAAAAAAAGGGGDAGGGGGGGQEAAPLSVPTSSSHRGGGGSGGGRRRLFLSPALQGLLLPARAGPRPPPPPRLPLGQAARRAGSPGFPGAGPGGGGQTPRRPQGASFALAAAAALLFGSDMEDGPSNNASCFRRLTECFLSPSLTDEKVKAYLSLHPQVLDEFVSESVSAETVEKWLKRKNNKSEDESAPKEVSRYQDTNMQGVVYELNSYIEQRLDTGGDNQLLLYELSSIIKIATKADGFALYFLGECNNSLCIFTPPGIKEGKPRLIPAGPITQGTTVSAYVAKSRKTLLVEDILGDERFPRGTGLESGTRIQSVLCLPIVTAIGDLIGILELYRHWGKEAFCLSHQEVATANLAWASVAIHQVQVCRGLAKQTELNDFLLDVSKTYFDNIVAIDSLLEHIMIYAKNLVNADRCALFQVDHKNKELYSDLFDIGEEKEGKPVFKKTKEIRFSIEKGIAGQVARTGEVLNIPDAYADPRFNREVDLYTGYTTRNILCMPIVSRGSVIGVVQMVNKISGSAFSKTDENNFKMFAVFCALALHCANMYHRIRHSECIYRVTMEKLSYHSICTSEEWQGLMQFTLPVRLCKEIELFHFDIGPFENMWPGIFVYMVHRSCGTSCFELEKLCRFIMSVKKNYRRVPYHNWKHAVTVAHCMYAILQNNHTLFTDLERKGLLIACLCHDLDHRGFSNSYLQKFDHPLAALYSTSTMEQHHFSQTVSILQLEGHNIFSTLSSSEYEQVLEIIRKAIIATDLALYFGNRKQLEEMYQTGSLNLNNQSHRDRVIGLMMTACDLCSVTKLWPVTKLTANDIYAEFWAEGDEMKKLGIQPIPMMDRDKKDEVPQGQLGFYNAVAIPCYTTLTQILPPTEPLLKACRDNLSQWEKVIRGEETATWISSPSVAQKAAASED
Data set [12] is described as follows: Aqueous solubility of the compound at pH 7. Format: physicochemical. The note with it: buffer.
For data set [13], the target named is ATP-dependent translocase ABCB1 (Rattus norvegicus, UniProt P43245). The description is as §1. Type of data set: ADME.
ATP-dependent translocase ABCB1, sequence (P43245 whole entry): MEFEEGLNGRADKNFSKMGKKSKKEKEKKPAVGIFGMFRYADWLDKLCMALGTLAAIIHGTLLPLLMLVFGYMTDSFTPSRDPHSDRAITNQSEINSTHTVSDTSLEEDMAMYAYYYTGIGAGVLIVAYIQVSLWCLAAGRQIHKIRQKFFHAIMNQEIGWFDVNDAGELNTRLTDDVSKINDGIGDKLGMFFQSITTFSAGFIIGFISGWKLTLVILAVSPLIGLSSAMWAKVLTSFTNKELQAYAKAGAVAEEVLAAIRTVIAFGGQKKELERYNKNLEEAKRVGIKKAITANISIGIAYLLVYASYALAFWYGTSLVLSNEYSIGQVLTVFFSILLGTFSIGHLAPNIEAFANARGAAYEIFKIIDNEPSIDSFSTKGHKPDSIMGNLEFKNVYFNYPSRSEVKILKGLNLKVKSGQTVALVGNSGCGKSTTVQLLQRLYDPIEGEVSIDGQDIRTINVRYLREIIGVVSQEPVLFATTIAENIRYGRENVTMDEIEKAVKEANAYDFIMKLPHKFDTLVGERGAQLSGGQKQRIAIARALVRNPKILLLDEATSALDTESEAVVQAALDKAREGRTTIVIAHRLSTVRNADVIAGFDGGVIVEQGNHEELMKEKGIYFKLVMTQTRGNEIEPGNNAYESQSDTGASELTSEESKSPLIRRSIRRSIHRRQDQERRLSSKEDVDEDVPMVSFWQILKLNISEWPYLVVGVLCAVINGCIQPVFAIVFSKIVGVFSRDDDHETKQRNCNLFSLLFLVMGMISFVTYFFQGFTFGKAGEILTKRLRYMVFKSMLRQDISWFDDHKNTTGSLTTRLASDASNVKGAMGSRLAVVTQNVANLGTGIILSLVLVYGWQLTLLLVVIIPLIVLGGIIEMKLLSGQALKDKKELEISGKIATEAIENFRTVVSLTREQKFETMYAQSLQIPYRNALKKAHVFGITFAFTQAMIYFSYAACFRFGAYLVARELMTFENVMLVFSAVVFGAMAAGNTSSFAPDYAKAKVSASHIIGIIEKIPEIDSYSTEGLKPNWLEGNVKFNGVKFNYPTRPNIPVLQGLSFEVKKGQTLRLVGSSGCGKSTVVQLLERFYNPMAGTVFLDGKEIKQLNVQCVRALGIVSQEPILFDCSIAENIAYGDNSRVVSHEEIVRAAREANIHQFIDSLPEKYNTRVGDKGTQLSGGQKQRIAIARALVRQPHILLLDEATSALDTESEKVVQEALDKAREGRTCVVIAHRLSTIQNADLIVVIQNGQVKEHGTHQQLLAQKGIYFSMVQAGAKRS
For another data set, the system named is Rattus norvegicus. The experiment in a line: Cognitive-enhancing activity in rat assessed as improvement in novel object recognition at 0.56 mg/kg, po measured after 1 hr by novel object recognition test. Type of data set: functional, organism-based. Summed up:
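Novel object recognition in rats: oral dosing, then discrimination of a novel object from one seen 48 h earlier. Doses 0.08–0.25 mg/kg; donepezil 0.56 mg/kg as positive control. Groups compared with vehicle (p < 0.05). Plasma for exposure taken 1 h post dose, n = 4/group.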

Data set [14] addresses Voltage-gated inwardly rectifying potassium channel KCNH2 (Homo sapiens, UniProt Q12809). The data set is described as follows: Displacement of MK499 from hERG. Type of data set: toxicity.

In brackets after ≈: the same amount, converted by molar mass. Activity calls are given as the source filed them. The calls are words filed in the database; no cut-off is given here.

P-gp (ABCB1), sequence (P43245 whole entry): as above
Voltage-gated inwardly rectifying potassium channel KCNH2, sequence (Q12809 whole entry): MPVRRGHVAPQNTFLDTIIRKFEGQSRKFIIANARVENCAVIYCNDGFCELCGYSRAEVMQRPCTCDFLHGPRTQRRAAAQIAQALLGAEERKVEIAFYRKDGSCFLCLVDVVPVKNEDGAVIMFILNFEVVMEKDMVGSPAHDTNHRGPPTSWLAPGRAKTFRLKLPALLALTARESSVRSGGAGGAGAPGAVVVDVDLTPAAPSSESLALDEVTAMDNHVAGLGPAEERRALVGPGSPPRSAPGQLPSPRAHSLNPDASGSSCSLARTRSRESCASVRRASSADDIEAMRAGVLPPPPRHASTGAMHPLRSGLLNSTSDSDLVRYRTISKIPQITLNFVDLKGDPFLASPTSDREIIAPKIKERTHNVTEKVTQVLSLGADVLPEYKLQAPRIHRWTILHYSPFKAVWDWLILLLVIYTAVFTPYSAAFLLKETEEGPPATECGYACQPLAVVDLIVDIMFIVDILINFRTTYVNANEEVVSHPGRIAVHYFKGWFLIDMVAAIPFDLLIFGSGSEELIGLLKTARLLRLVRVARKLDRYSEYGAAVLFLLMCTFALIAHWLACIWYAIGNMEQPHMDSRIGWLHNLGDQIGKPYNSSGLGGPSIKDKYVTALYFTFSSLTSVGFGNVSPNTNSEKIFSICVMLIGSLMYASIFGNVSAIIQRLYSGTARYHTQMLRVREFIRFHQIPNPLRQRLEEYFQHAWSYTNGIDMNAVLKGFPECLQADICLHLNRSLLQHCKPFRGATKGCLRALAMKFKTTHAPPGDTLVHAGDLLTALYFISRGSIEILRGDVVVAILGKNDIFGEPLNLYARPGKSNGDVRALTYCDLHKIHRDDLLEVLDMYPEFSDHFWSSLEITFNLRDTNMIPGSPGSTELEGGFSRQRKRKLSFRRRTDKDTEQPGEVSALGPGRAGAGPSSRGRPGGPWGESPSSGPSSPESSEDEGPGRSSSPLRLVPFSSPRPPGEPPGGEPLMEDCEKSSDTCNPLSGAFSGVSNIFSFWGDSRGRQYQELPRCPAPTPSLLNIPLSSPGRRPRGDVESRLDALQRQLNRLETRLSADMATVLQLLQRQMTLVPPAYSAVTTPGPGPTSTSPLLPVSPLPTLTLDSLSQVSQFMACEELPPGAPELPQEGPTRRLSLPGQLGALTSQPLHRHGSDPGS

Take `Cc1c(Cl)nc(OC[C@H]2C[C@@H]2c2ccccn2)nc1NCc1cnn(C)c1`: the Ratio Ki in [1], in [2], in data set [3], in data set [4], in [6] and in data set [7] was more than 2500 throughout. Besides, the Ratio Ki in data set [8], in [9] and in [10] was more than 2500 in each case. For the same compound, the CL free in data set [5] was 174 L/h/kg. Also, the efflux ratio on P-gp (ABCB1) was 2.
Consider `Cn1cc(CNc2cc(OC[C@H]3C[C@@H]3c3ccccn3)nc3ccnn23)cn1`, for which the Ratio Ki in data set [1], in data set [2], in data set [3], in data set [4], in [6] and in data set [7] was more than 5800 in each case. In addition, the Ratio Ki in data set [8], in [9] and in [10] was more than 5800 each time. The efflux ratio on P-gp (ABCB1) came to 0.7.
For `Cc1c(NCc2cnn(C)c2)cc(OC[C@H]2C[C@@H]2c2ccccn2)nc1Cl`, the Ratio Ki in data set [1], in data set [2], in [3], in data set [4], in data set [6] and in data set [7] was more than 30000 throughout. Besides, the Ratio Ki in data set [8], in data set [9] and in data set [10] was more than 30000 throughout. In data set [11], this compound had a Ki of 0.047 nM. For the same compound, at P-gp (ABCB1), the efflux ratio was found to be 0.6. The solubility in data set [12] is 86 µM (≈ 33 µg/mL).
Take `Cn1cc(CNc2cc(OC[C@H]3C[C@@H]3c3ccccn3)nc3ccccc23)cn1`: the Ratio Ki in data set [1], in data set [2], in data set [3], in [4], in data set [6] and in data set [7] was more than 5000 throughout. Also, the Ratio Ki in [8], in data set [9] and in data set [10] was more than 5000 each time. The Ki in data set [11] is 0.49 nM. On P-gp (ABCB1), the efflux ratio worked out at 0.5. The solubility in [12] was 19 µM (≈ 7.32 µg/mL).
As for `Cc1nc(NCc2nnc(C)s2)cc(OC[C@H]2C[C@@H]2c2ccccn2)n1`, the Ratio Ki in [1], in data set [2], in data set [3], in data set [4], in [6] and in [7] was more than 45000 each time. Moreover, the Ratio Ki in data set [8], in [9] and in data set [10] was more than 45000 in each case. The Ki in data set [11] was found to be 0.33 nM. For the same compound, the CL free in [5] is 11.1 L/h/kg.
For the compound `COc1ccc([C@H]2C[C@@H]2COc2cc(NCc3cnn(C)c3)nc(C)n2)nc1`, the Ratio Ki in data set [1], in [2], in data set [3], in [4], in [6] and in [7] was more than 490000 throughout. The Ratio Ki in data set [8], in [9] and in [10] was more than 490000 throughout. In data set [11], this compound displayed a Ki of 0.054 nM. This compound also returned a CL free in data set [5] of 424.8 L/h/kg.
As for `Cc1nc(C)c(CNc2nc(OCCCc3ccc4ccccc4n3)nc(Cl)c2C)s1`, the Ratio Ki in data set [1], in data set [2], in data set [3], in data set [4], in data set [6] and in data set [7] was more than 5000 each time. The Ratio Ki in data set [8], in data set [9] and in data set [10] was more than 5000 throughout. This compound showed a CL free in [5] of 720 L/h/kg.
Consider `Cn1cc(CNc2cc(OC[C@H]3C[C@@H]3c3ccccn3)nc3cccnc23)cn1`, for which the Ratio Ki in data set [1], in data set [2], in [3], in [4], in data set [6] and in [7] was more than 2000 throughout. For the same compound, the Ratio Ki in data set [8], in data set [9] and in data set [10] was more than 2000 in each case. The compound further returned a Ki in data set [11] of 0.87 nM. For the same compound, the efflux ratio on P-gp (ABCB1) amounted to 0.7. The solubility in data set [12] was 81 µM (≈ 31.3 µg/mL).
Take `Cc1c(Cl)cc(OC[C@H]2C[C@@H]2c2ccccn2)nc1NCc1cnn(C)c1`: the affinity in data set [11] corresponds to a Ki of 3.2 nM.
Regarding `Cn1cc(CNc2cc(OC[C@H]3C[C@@H]3c3ccccn3)nc3ccncc23)cn1`, the Ratio Ki in [1], in [2], in [3], in data set [4], in data set [6] and in [7] was more than 20000 each time. In addition, the Ratio Ki in [8], in data set [9] and in data set [10] was more than 20000 throughout. In data set [11], this compound displayed a Ki of 0.12 nM. Moreover, in [13], the Ratio was determined as 24. The solubility in data set [12] stood at 22 µM (≈ 8.5 µg/mL).
As to `Cn1cc(CNc2cc(OC[C@H]3C[C@@H]3c3ccccn3)nc3cnccc23)cn1`, the Ratio Ki in data set [1], in data set [2], in data set [3], in [4], in data set [6] and in data set [7] was more than 7000 in each case. For the same compound, the Ratio Ki in data set [8], in data set [9] and in data set [10] was more than 7000 throughout. The compound also showed a Ki in data set [11] of 0.13 nM. Further, the Ratio in data set [13] was 6.3. In data set [12], this compound had a solubility of 149 µM (≈ 57.6 µg/mL).
In the case of `COc1cc2c(cc1OC)C(=O)C(CC1CCN(Cc3ccccc3)CC1)C2` (centres undefined), the outcome in the data set on Rattus norvegicus was Active.
`Cc1ccc([C@H]2C[C@@H]2COc2cc(NCc3cnn(C)c3)nc(C)n2)nc1`: the Ratio Ki in data set [1], in data set [2], in data set [3], in data set [4], in data set [6] and in data set [7] was more than 425000 each time. Also, the Ratio Ki in [8], in data set [9] and in [10] was more than 425000 each time. The same compound came in with a Ki in data set [11] of 0.061 nM. The compound further gave a CL free in data set [5] of 284.4 L/h/kg.
Regarding `COc1ccc([C@H]2C[C@@H]2COc2cc(NCc3nnc(C)s3)nc(C)n2)nc1`, the Ratio Ki in data set [1], in [2], in [3], in data set [4], in data set [6] and in data set [7] was more than 225000 in each case. Further, the Ratio Ki in data set [8], in data set [9] and in data set [10] was more than 225000 throughout. In [11], this compound had a Ki of 0.038 nM. In addition, in data set [5], the CL free worked out at 31.8 L/h/kg.
With `Cn1cc(CNc2cc(OC[C@H]3C[C@@H]3c3ccccn3)nc3ncccc23)cn1`, the Ki in [11] is 8.6 nM.
For `Cc1nc(NCc2cnn(C)c2)cc(OC[C@H]2C[C@@H]2c2ccccn2)n1`, the Ratio Ki in [1], in data set [2], in data set [3], in [4], in [6] and in data set [7] was more than 67000 throughout. For the same compound, the Ratio Ki in [8], in data set [9] and in [10] was more than 67000 throughout. In addition, the inhibitory constant (Ki) in data set [11] worked out at 0.6 nM.
On to `Cc1nnc(CNc2cc(OC[C@H]3C[C@@H]3c3ccccn3)nc3cccnc23)s1`, for which the Ratio Ki in data set [1], in [2], in data set [3], in data set [4], in data set [6] and in data set [7] was more than 3600 each time. The Ratio Ki in [8], in data set [9] and in data set [10] was more than 3600 throughout. Also, the Ki in [11] stood at 0.11 nM. This compound returned an IC50 in [14] of 25000 nM.
